BB579 growth dn: reduces growth of yeast BB579 in restrictive medium | 140,000 tested, 0.51% active | S. cerevisiae BB579 growth, OD615, 48 h | inhibition, % at 10 µM;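 active means inhibition above a set limit, 3 SD over the mean compound inhibition, cut at about 44% in these data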
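System: Saccharomyces cerevisiae DeaD strain BB579, replicative lifespan model yeast. Buffer or medium: restrictive glucose-based CSMM-D medium. Doses: one dose, 10 µM compound with 0.25% DMSO. Timing: 4 h preincubation and 48 h exposure at 30 °C. Detection: turbidity as optical density at 615 nm. Benchmarks: amphotericin B 10 µg/mL, positive.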
RAM inhibit: blocks the yeast RAM network. 190,000 tested, 1.8% active. S. cerevisiae dse1pr::URA3 reporter, 5-FOA growth OD615, 2 d; analog-sensitive cbk1-as2 kinase mutant strain. AID 868. inhibition, % at 50 µM;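 active means inhibition above a set limit, 3 SD over mean compound inhibition, cut at about 8.4% in these data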;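 further: inhibition rescues growth on 5-FOA so higher OD means more RAM inhibition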
Yeast lifespan up: yeast lifespan extension; S. cerevisiae growth with nicotinamide, OD615; deaD strain in restrictive glucose medium; inhibition of the nicotinamide effect, % at 10 µM; 130,000 tested, 0.68% active; AID 775;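 active means inhibition above a set limit, placed 3 SD over the median of all compounds, cut at about 26% in these data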
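Material: Modified budding yeast, DeaD strain | Medium: Restrictive glucose medium | Probe or stimulus: 1.5 mM nicotinamide | Dosing: Single dose 10 µM compound, 0.25% DMSO | Times: 48 h at 30 °C | Technique: OD615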
Measles CPE: protection of cells from measles virus; Measles virus-infected cells, CPE protection, absorbance; protection (pct of control), % at 4 µM; 140,000 tested, 1.5% active; AID 841; in the data active means protection mostly above about 24%, no sharp cut-off; inactive means mostly below about 26%
SDO1 yeast rescue: restores growth of sdo1-depleted yeast; S. cerevisiae sdo1-depleted JHY4D growth rescue, OD600 30 h; stronger effect = higher value; pdr5 snq2 efflux-pump mutant strain; z-score at 10 µM; 140,000 tested, 0.21% active; AID 817;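 active means z-score above 3 at both the 24 hr and the 30 hr optical density reads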
A number is an active result; i = inactive; nt = no result given. Hits are enriched below; roughly 3.8% of the tested compounds scored in any of these assays.

SMILES	BB579 growth dn	RAM inhibit	Yeast lifespan up	Measles CPE	SDO1 yeast rescue
COc1ccc(/C=N/Nc2ccc(C(F)(F)F)cc2[N+](=O)[O-])cc1O	i	10	i	i	i
CC(=O)c1cccc(NC(=O)C23CC4CC(C2)CC(n2cncn2)(C4)C3)c1	i	i	i	i	i
CCOc1cc(/C=C\[N+](=O)[O-])ccc1OCC(=O)Nc1ccccc1C	i	i	92	i	i
Cc1cc(C)cc(NC(=O)C(Nc2ccccc2)c2ccccc2)c1 (stereo not given)	i	i	i	46	i
OCCN(/C=N/c1nc(-c2ccc(Br)cc2)cs1)CCO	i	i	i	32	i
CCC(=O)NC(c1cccs1)c1cc([N+](=O)[O-])c2cccnc2c1O (stereo not given)	i	i	i	i	i
CC1=CN2C(=N)/C(=C/c3ccco3)C(=O)N=C2S1	i	i	i	i	i
CCOC(=O)c1ccccc1NS(=O)(=O)c1ccc(OCC)cc1	i	i	i	i	i
Cc1ccc(Cn2c(Sc3ncccn3)nc3c2c(=O)[nH]c(=O)n3C)cc1	i	i	i	i	i
CCOC(=O)CSc1nc2cc(C(=O)N3CCCC3)ccc2c(=O)n1Cc1ccccc1	i	i	i	25	i
O=C(Cc1ccccc1)NCCc1cn2ccsc2n1	49	i	i	i	i
C=CCc1c(OC)ccc2ccc(=O)oc12	i	i	i	36	i
CCc1ccccc1N/C(=N\S(=O)(=O)c1ccccc1)C(F)(F)F	i	i	30	i	i
CCn1cnc2sc(C(=O)Oc3ccc(Br)cc3)c(C)c2c1=O	nt	i	nt	nt	nt
O=C(O)c1[nH]c2ccc(Cl)cc2c1CC(=O)N1CCN(c2ccccc2)CC1	i	11	i	i	i
Cc1ccccc1-c1nnc(Cc2ccccc2)o1	i	i	i	i	i
Clc1cccc(Cl)c1CSc1nnc(/C=C/c2ccccc2)o1	i	10.7	i	i	i
COc1ccc(Oc2ccc(/C=C/C(=O)c3ccc(O)cc3)cc2[N+](=O)[O-])cc1	i	11	i	i	i
C=CCNC(=S)N1CCN(CCN=CC2=C(O)CC(c3cccs3)CC2=O)CC1 (stereo not given)	i	i	i	i	i
COc1c2ccoc2nc2c(OC)c(O)ccc12	nt	i	nt	nt	nt
COc1ccc(N(CC(=O)N/N=C/c2ccc3c(c2)OCO3)S(=O)(=O)c2ccccc2)cc1	nt	9.2	nt	nt	nt
O=C(c1ccccc1)c1ccc2nc(-c3ccc(NC(=O)c4ccccc4Br)cc3)[nH]c2c1	i	8.7	i	i	i
Cc1ccc(C)c(OCCn2cc(/C=C(/C#N)C(=O)NCC3CCCO3)c3ccccc32)c1 (stereo not given)	i	8.8	i	i	i
CSCCC(=O)Nc1cc(S(=O)(=O)N2CCOCC2)ccc1N1CCN(C)CC1	nt	i	nt	nt	nt
O=C(NCCOc1ccccc1F)c1cc(F)c(F)cc1Cl	i	i	i	33	i
SMILES	BB579 growth dn	RAM inhibit	Yeast lifespan up	Measles CPE	SDO1 yeast rescue
Cc1ccccc1OCC(=O)OC(C(=O)c1ccccc1)c1ccccc1 (stereo not given)	i	10	i	i	i
CCOc1ccc(NC(=O)COc2ccc(C(=O)NCCc3ccccc3)cc2)cc1	i	i	i	i	i
CCOC(=O)c1c(NC(C)=O)no[n+]1[O-]	i	i	i	i	i
CC1CCN(CCCNC(=O)c2ccc(Cn3c(=S)[nH]c4ccc(Br)cc4c3=O)cc2)CC1	nt	i	nt	nt	nt
CNC(=O)c1oc(-c2ccccc2)nc1C	nt	i	nt	nt	nt
Cc1ccc(CNC(=O)C(=O)NCC2OCCN2C(=O)c2cccs2)cc1 (stereo not given)	i	9.5	i	i	i
CCNC(=S)N1CCN(c2ccc([N+](=O)[O-])cc2)CC1	i	i	i	i	i
O=C(NCCCn1ccnc1)Nc1cccc2ccccc12	i	i	nt	26	i
O=C1NC2(CCCC2)C(=O)N1CCS(=O)(=O)Oc1ccccc1	nt	i	nt	nt	nt
O=c1[nH]c2ccc(Br)cc2c(-c2ccccc2)c1N1CCOCC1	i	i	i	56	i
O=C(NNc1ccccn1)C(c1ccccc1)c1ccccc1	nt	i	nt	nt	nt
COC(=O)c1ccccc1NC(=O)c1ccc(COc2cccc3ccccc23)o1	i	i	i	i	i

From PubChem
